How the values were obtained:
[1] = system: Panel (Carcinoma cell lines); experiment: Mean graph midpoint for growth inhibition of all human cancer cell lines; type: functional
SN12C = experiment: In vitro cytotoxicity value corresponding to 50% growth inhibition against SN12C (renal) cell line.; type: functional; settings: Homo sapiens
UACC-62 = experiment: In vitro cytotoxicity value corresponding to 50% growth inhibition against UACC-62(melanoma) cell line.; type: functional; settings: Homo sapiens
Tubulin (Bos taurus) = Tubulin (Bos taurus) (UniProt Q6B856+Q862L2+Q862F3); experiment: The compound was evaluated for inhibition of colchicine binding to tubulin.; type: protein assay; settings: concentration not given here
In short: (§1)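 Mixtures held 1.0 µM bovine brain tubulin (0.1 mg/mL), 5.0 µM [³H]colchicine and 50 µM inhibitor, incubated 10 min at 37 °C. Bound-colchicine inhibition is given as percent, from triplicate samples in each experiment.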

HOP-62 = experiment: In vitro cytotoxicity value corresponding to 50% growth inhibition against HOP-62(non small cell lung) cell line.; type: functional; settings: Homo sapiens
OVCAR-3 = experiment: In vitro cytotoxicity value corresponding to 50% growth inhibition against OVCAR-3 (ovarian) cell line.; type: functional; settings: Homo sapiens
MDA-MB-435 = experiment: In vitro cytotoxicity value corresponding to 50% growth inhibition against MDA-MB-435 (breast) cell line.; type: functional; settings: Homo sapiens
DU-145 = experiment: The In vitro cytotoxicity value corresponding to 50% growth inhibition against DU-145 (prostate) cell line.; type: functional; settings: Homo sapiens
[2] = target: Estrogen receptor (Rattus norvegicus) (UniProt P06211+Q62986); experiment: Relative binding affinity for estrogen receptor using a tritium labeled estrogen as the tracer and immature rat uterine cytosol; type: protein assay; settings: Uterus
In short: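 Competitive radiometric binding with a tritiated estrogen tracer and immature rat uterine cytosol as receptor source, incubated at 0 °C for 18 or 20 h. […] Coefficient of variation between replicate experiments is typically below 30%.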

HCT-116 = experiment: In vitro cytotoxicity value corresponding to 50% growth inhibition against HCT116 (colon) cell line.; type: functional; settings: Homo sapiens
Tubulin [3] = target: T1, Tubulin (Bos taurus, UniProt Q6B856+Q862L2+Q862F3); experiment: The compound was evaluated for inhibition of tubulin polymerization, which is purified from bovine brain; type: functional
In short: (§2)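 Electrophoretically homogeneous bovine brain tubulin at 1.2 mg/mL (12 µM), preincubated at 26 °C with varying compound concentrations, then chilled on ice before GTP was added. Assembly was followed at 26 °C by turbidity at 350 nm, and the extent was read at 20 min. IC50 was derived graphically from at least two independent assays.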

SF-539 = experiment: The In vitro cytotoxicity corresponding to 50% growth inhibition against […] (central nervous system) cell line.; type: functional; settings: Homo sapiens
Tubulin [4] = target: T1, Tubulin; experiment: Evaluated for inhibition of tubulin polymerization.; type: functional; in short: as §2
[5] = target: Tubulin beta chain (Bos taurus) (UniProt Q6B856); experiment: Evaluated for % inhibition of colchicine binding to tubulin.; set-up: concentration or dose not given beside the values; settings: concentration not given here; in short: as §1
Tubulin beta chain (Bos taurus), sequence (Q6B856 whole entry): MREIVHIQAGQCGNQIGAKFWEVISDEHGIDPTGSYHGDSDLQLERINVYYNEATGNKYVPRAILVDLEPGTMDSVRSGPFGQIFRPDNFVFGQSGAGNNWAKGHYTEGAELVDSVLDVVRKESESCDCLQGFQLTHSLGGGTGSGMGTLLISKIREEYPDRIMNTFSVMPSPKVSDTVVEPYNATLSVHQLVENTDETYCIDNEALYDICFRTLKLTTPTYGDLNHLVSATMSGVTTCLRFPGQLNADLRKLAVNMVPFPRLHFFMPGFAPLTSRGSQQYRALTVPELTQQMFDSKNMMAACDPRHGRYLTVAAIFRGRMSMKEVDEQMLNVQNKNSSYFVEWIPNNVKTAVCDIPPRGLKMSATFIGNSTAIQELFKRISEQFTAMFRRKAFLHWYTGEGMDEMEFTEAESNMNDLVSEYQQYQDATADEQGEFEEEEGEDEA

| Structure (SMILES) | GI50 [1] [µM] | GI50 (SN12C) [µM] | GI50 (UACC-62) [µM] | inhibition (Tubulin (Bos taurus)) [%] | GI50 (HOP-62) [µM] | GI50 (OVCAR-3) [µM] | GI50 (MDA-MB-435) [µM] | GI50 (DU-145) [µM] | relative binding affinity (RBA) [2] | GI50 (HCT-116) [µM] | IC50 (Tubulin [3]) [µM] | GI50 (SF-539) [µM] | IC50 (Tubulin [4]) [µM] | inhibition [5] [%] |
| --- | --- | --- | --- | --- | --- | --- | --- | --- | --- | --- | --- | --- | --- | --- |
| CCOc1cc2c(cc1O)/C(=N\OC)C[C@@H]1[C@@H]2CC[C@]2(C)[C@@H](O)CC[C@@H]12 | 0.27 | 0.39 | 0.052 | 34 | 0.11 | 0.026 | 0.029 | 0.33 | < 0.001 | 0.049 | 1.4 | – | – | – |
| CCOc1cc2c(cc1O)C(=O)C[C@@H]1[C@@H]2CC[C@]2(C)[C@@H](O)CC[C@@H]12 | 0.13 | 0.18 | 0.01 | – | 0.03 | 0.63 | < 0.01 | 0.17 | – | 0.02 | – | 0.71 | 4.1 | 19 |
| CCOc1cc2c(cc1O)CC[C@@H]1[C@@H]2CC[C@]2(C)[C@@H](O)CC[C@@H]12 | 0.076 | 0.039 | 0.016 | – | 0.018 | 0.016 | < 0.01 | 0.065 | – | 0.026 | – | 0.014 | 1.3 | 51 |
| CC(=O)Oc1cc2c(cc1OCC(F)(F)F)[C@H]1CC[C@]3(C)[C@@H](OC(C)=O)CC[C@H]3[C@@H]1CC2=O | 20 | 20 | 18 | – | 20 | 24 | 18 | 20 | – | 21 | – | 23 | > 40 | – |
| CCOc1cc2c(cc1O)CC[C@@H]1[C@@H]2CC[C@]2(C)[C@@H](OS(=O)O[C@H]3CC[C@H]4[C@@H]5CCc6cc(O)c(OCC)cc6[C@H]5CC[C@]34C)CC[C@@H]12 | 1.1 | 2.6 | 1.3 | – | 0.83 | 0.27 | 0.22 | 1.1 | – | 0.49 | – | 0.57 | 5.9 | 24 |
| CCOc1cc2c(cc1O)/C(=N\O)C[C@@H]1[C@@H]2CC[C@]2(C)[C@@H](O)CC[C@@H]12 | 0.079 | 0.021 | 0.017 | 63 | 0.011 | 0.017 | 0.01 | 0.026 | < 0.001 | 0.011 | 1.1 | 0.013 | – | – |
| CCOc1cc2c(cc1O)CC[C@@H]1[C@@H]2CC[C@]2(C)[C@@H](N)CC[C@@H]12.Cl | 3.3 | 5.2 | 3.6 | – | 11 | 1.3 | 1.7 | 1.9 | – | 3.2 | – | 4 | > 40 | – |
| CCOc1cc2c(cc1O)C=CC1C2CC[C@@]2(C)C1CC[C@@H]2O (stereo not given in full) | 3.8 | 4.6 | 4.8 | – | 3.9 | 1.9 | 0.34 | 2.1 | – | 1.1 | – | 2 | 4.4 | 8.6 |
| C[C@]12CC[C@@H]3c4cc(OCC(F)(F)F)c(O)cc4CC[C@H]3[C@@H]1CC[C@@H]2O | 2.6 | 4.5 | 2.3 | – | 12 | 0.46 | 0.28 | 7 | – | 3.2 | – | 1.4 | 1.5 | 11 |
| CCOc1cc2c(cc1O)/C(=N\N)C[C@@H]1[C@@H]2CC[C@]2(C)[C@@H](O)CC[C@@H]12 | 4.2 | 17 | 0.88 | – | 1.2 | 5.4 | 6.5 | 17 | – | 2.1 | – | 2.8 | 4.3 | 9.6 |
| CCOc1cc2c(cc1O)[C@@H](O)C[C@@H]1[C@@H]2CC[C@]2(C)[C@@H](O)CC[C@@H]12 | 0.83 | 0.66 | 0.28 | – | – | 0.35 | 5.4 | 0.71 | – | 0.35 | – | – | 2.9 | 12 |
| CCOc1cc2c(c(OCC)c1O)CC[C@@H]1[C@@H]2CC[C@]2(C)[C@@H](O)CC[C@@H]12 | 2.7 | 4.8 | – | – | 1.3 | 0.09 | 0.2 | 3.3 | – | 0.8 | – | – | 8.8 | 1.5 |
| CC(=O)Oc1cc2c(cc1OC(C)=O)[C@H]1CC[C@]3(C)[C@@H](OC(C)=O)CC[C@H]3[C@@H]1CC2 | 3.7 | 5.1 | 2.5 | – | 4.8 | 6.4 | 0.32 | 3.2 | – | 5.1 | – | 3.5 | > 40 | – |
| CCOc1cc2c(cc1O)C(N)C[C@@H]1[C@@H]2CC[C@]2(C)[C@@H](O)CC[C@@H]12 (stereo not given in full) | 40 | 59 | 19 | – | 26 | 45 | 16 | > 100 | – | 40 | – | – | > 40 | – |
| CC#Cc1cc2c(cc1O)CC[C@@H]1[C@@H]2CC[C@]2(C)[C@@H](O)CC[C@@H]12 | 1.7 | 6.9 | 0.5 | – | 1.7 | 0.34 | 0.13 | 3.6 | – | 0.48 | – | 0.95 | 4.8 | 11 |
| CCOc1cc2c(cc1O)/C(=N\NS(=O)(=O)c1ccc(C)cc1)C[C@@H]1[C@@H]2CC[C@]2(C)[C@@H](O)CC[C@@H]12 | 6.2 | 12 | – | – | 5.1 | 3.2 | – | 15 | – | 6.7 | – | 3.5 | > 40 | – |

— ChEMBL document CHEMBL1130095, “Synthesis of analogs of 2-methoxyestradiol with enhanced inhibitory effects on tubulin polymerization and cancer cell growth” (J Med Chem, 1997)
